Laboratory results: ChEMBL document CHEMBL5260818, “Anti-influenza activity of diazaadamantanes combined with monoterpene moieties” (Bioorg Med Chem Lett, 2017)

Tests used:
Influenza A virus [1] = assay: Antiviral activity against Influenza A virus A A/California/07/09 (H1N1)pdm09; format: functional, organism-based
Influenza A virus [2] = assay: Antiviral activity against Influenza A virus A/Puerto Rico/8/34 (H1N1) infected in MDCK cells assessed as inhibition of viral growth preincubated with cells for 1 hrs followed by compound addition and measured after 24 hrs by TCD titration based assay; format: functional, organism-based
Outline: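 Compounds dissolved in DMSO and diluted in MEM with 1 μg/ml trypsin, then added to MDCK cells for 1 h at 36 °C before infection (moi 0.01). Cultures were kept 24 h at 36 °C, 5% CO2. Supernatant virus progeny was grown in MDCK cells for 48 h, then titred by hemagglutination. Each concentration was run in triplicate, and IC50 was calculated.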

[3] = Cytotoxicity against MDCK cells incubated for 48 hrs by MTT assay; format: toxicity, cell-based, Canis lupus familiaris; conditions: dog
Outline: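 Uninfected MDCK cells were exposed to the dissolved compounds for 48 h at 36 °C, 5% CO2. Cells were washed twice with PBS, then given MTT ([…] in PBS) for 1 h. Formazan was dissolved in DMSO and OD read at 535 nm against concentration. Three parallels per concentration, and CC50 was calculated.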

[4] = Selectivity index, ratio of CC50 for cytotoxicity against MDCK cells to IC50 for antiviral activity against Influenza A virus A/Puerto Rico/8/34 (H1N1) infected in MDCK cells assessed as inhibition of viral growth; format: toxicity, cell-based; conditions: dog, read-out: Ratio CC50/IC50
Outline: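 SI is CC50 (MTT, uninfected MDCK, 48 h) divided by IC50 (hemagglutination titre of progeny virus from MDCK cells infected at moi 0.01 after 1 h compound pre-incubation), both from triplicate concentration series.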

## CC(C)=CCCC(C)CCNC1C2CC3CC(C2)CC1C3 (stereo unspecified)
Influenza A virus [1]
  IC50: 18 µM

## CC(C)=CCC/C(C)=C\C1N2CC3(C)CN1CC(C)(C2)C3=O (stereo unspecified)
Influenza A virus [2]
  IC50: > 99 µM
[3]
  CC50 at 48 h: 242 µM
[4]
  selectivity ratio: 2

## CC(C)=CCCC(C)CC1N2CC3(C)CN1CC(C)(C2)C3=O (stereo unspecified)
Influenza A virus [2]
  IC50: 66 µM
[3]
  CC50 at 48 h: 178 µM
[4]
  selectivity ratio: 3

## CC12CN3CC(C)(CN(C1)C3C1=CC(=O)[C@H]3C[C@@H]1C3(C)C)C2=O (stereo partly specified)
Influenza A virus [2]
  IC50: 113 µM
[3]
  CC50 at 48 h: 907 µM
[4]
  selectivity ratio: 8

## CC(CCCC(C)(C)O)CC1N2CC3(C)CN1CC(C)(C2)C3=O (stereo unspecified)
Influenza A virus [2]
  IC50: 260 µM
[3]
  CC50 at 48 h: > 904 µM
[4]
  selectivity ratio: 3

## CC1=CC[C@@H](CC2N3CC4(C)CN2CC(C)(C3)C4=O)C1(C)C (stereo partly specified)
Influenza A virus [2]
  IC50: > 331 µM
[3]
  CC50 at 48 h: 533 µM
[4]
  selectivity ratio: < 2

## CC12CN3CN(C1)CC(C)(C3)C2NCC1=CC[C@H]2C[C@@H]1C2(C)C (stereo partly specified)
Influenza A virus [2]
  IC50: 64 µM
[3]
  CC50 at 48 h: 196 µM
[4]
  selectivity ratio: 3

## CC12CN3CC(C)(CN(C1)C3C1=CC[C@H]3C[C@@H]1C3(C)C)C2=O (stereo partly specified)
Influenza A virus [2]
  IC50: > 1000 µM
[3]
  CC50 at 48 h: > 1000 µM

## CC(=O)[C@@H]1C[C@H](CC2N3CC4(C)CN2CC(C)(C3)C4=O)C1(C)C (stereo partly specified)
Influenza A virus [2]
  IC50: > 943 µM
[3]
  CC50 at 48 h: > 943 µM

## CC12CN3CN(C1)CC(C)(C3)C2N (stereo unspecified)
Influenza A virus [2]
  IC50: 143 µM
[3]
  CC50 at 48 h: > 1820 µM
[4]
  selectivity ratio: > 13

## CC(CCCC(C)(C)O)CCNC1C2(C)CN3CN(C2)CC1(C)C3 (stereo unspecified)
Influenza A virus [2]
  IC50: 134 µM
[3]
  CC50 at 48 h: 979 µM
[4]
  selectivity ratio: 7

## CC(C)=CCCC(C)CCNC1C2(C)CN3CN(C2)CC1(C)C3 (stereo unspecified)
Influenza A virus [2]
  IC50: 8 µM
[3]
  CC50 at 48 h: 239 µM
[4]
  selectivity ratio: 30

## CC(C)=CCC/C(C)=C\CNC1C2(C)CN3CN(C2)CC1(C)C3 (stereo unspecified)
Influenza A virus [2]
  IC50: > 1040 µM
[3]
  CC50 at 48 h: > 1040 µM

## CC(N)C12CC3CC(CC(C3)C1)C2 (stereo unspecified) [RIMANTADINE]
Influenza A virus [2]
  IC50: 42 µM
[4]
  selectivity ratio: 8
